Measured values reported in ChEMBL document CHEMBL2413042, “Design, synthesis and evaluation of dialkyl 4-(benzo[d][1,3]dioxol-6-yl)-1,4-dihydro-2,6-dimethyl-1-substituted pyridine-3,5-dicarboxylates as potential anticonvulsants and their molecular properties prediction” (Eur J Med Chem, 2013).
In brackets after ≈: the same amount, converted by molar mass. Activity calls are given as the source filed them. The rule behind the calls is not given here.

Key:
[1] = system: Radical scavenging activity; assay: Antioxidant activity assessed as DPPH free radical scavenging activity under dark condition after 30 mins; assay type: functional
Summary of the method: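 Test compound in ethanol (10, 50, 100, 250, 500 μg/ml solutions) was added to 0.004% DPPH in methanol. The mixture was kept in the dark for 30 min and absorbance was read at 517 nm. Percent radical inhibition was calculated, with ascorbic acid as reference, and IC50 was derived.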

[2] = system: Rattus norvegicus; assay: Anticonvulsant activity in Wistar albino rat assessed as protection against subcutaneous pentylenetetrazole-induced mortality at 50 mg/kg, po administered 1 hr prior to pentylenetetrazole challenge measured for 300 secs relative to control; assay type: functional
Summary of the method: (§1)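 Male Wistar albino rats, six per group. Test agents were given orally as suspensions in 0.5% sodium carboxymethylcellulose; the reference was given i.p.; the vehicle group served as control. Pentylenetetrazole 80 mg/kg was given s.c. 1 h later. Onset of clonic convulsions and protection against mortality were recorded, with a 300 sec maximum latency. Mean±SEM; one-way ANOVA with Dunnett's test.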

[3] = system: Rattus norvegicus; assay: Anticonvulsant activity in Wistar albino rat assessed as time of onset of subcutaneous pentylenetetrazole-induced clonic convulsion at 50 mg/kg, po administered 1 hr prior to pentylenetetrazole challenge measured for 300 secs (reference value: 83 +/- 4 secs); assay type: functional
[4] = system: Rattus norvegicus; assay: Anticonvulsant activity in Wistar albino rat assessed as protection against maximum electric shock-induced hind limb tonic extension at 50 mg/kg, po administered 1 hr followed by maximum electric shock induction relative to control; assay type: functional, Hindlimb
Summary of the method: (§2)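 Male Wistar albino rats, six per group, were given test compound orally as a suspension in 0.5% sodium carboxymethylcellulose. Controls received vehicle; phenytoin 30 mg/kg was given orally. One hour after dosing, 150 mA was applied for 0.2 sec through corneal electrodes. Duration of hind limb tonic extension was recorded. Values are mean±SEM; ANOVA with Dunnett's test vs control.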

[5] = system: Mus musculus; assay: Antinociceptive activity in Swiss albino mouse assessed as reduction of capsaicin-induced flinching at 10 mg/kg, po administered 1 hr followed by capsaicin challenge; assay type: functional; set-up: scale not given: the % may be the effect or the level left
Summary of the method: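 Male Swiss mice (18-22 g), six per group, were dosed by oral gavage with compound in 0.5% sodium carboxymethylcellulose. One hour later, capsaicin (1 nmol/paw, 20 μl) was injected intraplantar into the right hind paw. Flinches of the injected paw were counted for 5 min. Values are mean±SEM; ANOVA with Dunnett's test vs vehicle control.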

[6] = system: Rattus norvegicus; assay: Anticonvulsant activity in Wistar albino rat assessed as time of onset of subcutaneous pentylenetetrazole-induced clonic convulsion at 30 mg/kg administered 1 hr prior to pentylenetetrazole challenge measured for 300 secs (reference value: 83 +/- 4 secs); assay type: functional
[7] = system: Rattus norvegicus; assay: Anticonvulsant activity in Wistar albino rat assessed as protection against maximum electric shock-induced hind limb tonic extension at 30 mg/kg administered 1 hr followed by maximum electric shock induction relative to control; assay type: functional, Hindlimb
Summary of the method: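 Male Wistar albino rats, six per group, dosed orally as a suspension in 0.5% sodium carboxymethylcellulose, with a vehicle control group. One hour later, 150 mA for 0.2 sec was applied through corneal electrodes. Duration of hind limb tonic extension was recorded, and abolition or reduction of extension was scored against control. Mean±SEM; one-way ANOVA with Dunnett's test.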

[8] = system: Rattus norvegicus; assay: Anticonvulsant activity in Wistar albino rat assessed as protection against subcutaneous pentylenetetrazole-induced mortality at 30 mg/kg administered 1 hr prior to pentylenetetrazole challenge measured for 300 secs relative to control; assay type: functional
[9] = system: Rattus norvegicus; assay: Anticonvulsant activity in Wistar albino rat assessed as protection against maximum electric shock-induced hind limb tonic extension at 30 mg/kg, po administered 1 hr followed by maximum electric shock induction relative to control; assay type: functional, Hindlimb; summary of the method: as §2
[10] = system: Rattus norvegicus; assay: Anticonvulsant activity in Wistar albino rat assessed as time of onset of subcutaneous pentylenetetrazole-induced clonic convulsion at 5 mg/kg, ip administered 1 hr prior to pentylenetetrazole challenge measured for 300 secs (reference value: 83 +/- 4 secs); assay type: functional; summary of the method: as §1
[11] = system: Rattus norvegicus; assay: Anticonvulsant activity in Wistar albino rat assessed as time of onset of subcutaneous pentylenetetrazole-induced clonic convulsion at 100 mg/kg, po administered 1 hr prior to pentylenetetrazole challenge measured for 300 secs (reference value: 83 +/- 3.8 secs); assay type: functional
[12] = system: Rattus norvegicus; assay: Anticonvulsant activity in po dosed Wistar albino rat assessed as protection against maximum electric shock-induced hind limb tonic extension administered 1 hr followed by maximum electric shock induction; assay type: functional, organism-based; settings: Hindlimb; summary of the method: as §2
[13] = system: Rattus norvegicus; assay: Anticonvulsant activity in Wistar albino rat assessed as protection against maximum electric shock-induced hind limb tonic extension at 25 mg/kg, po administered 1 hr followed by maximum electric shock induction relative to control; assay type: functional, Hindlimb; summary of the method: as §2
[14] = system: Rattus norvegicus; assay: Anticonvulsant activity in Wistar albino rat assessed as protection against maximum electric shock-induced hind limb tonic extension at 100 mg/kg, po administered 1 hr followed by maximum electric shock induction relative to control; assay type: functional, Hindlimb; summary of the method: as §2
[15] = system: Rattus norvegicus; assay: Anticonvulsant activity in Wistar albino rat assessed as protection against subcutaneous pentylenetetrazole-induced mortality at 100 mg/kg, po administered 1 hr prior to pentylenetetrazole challenge measured for 300 secs relative to control; assay type: functional; summary of the method: as §1
[16] = system: Rattus norvegicus; assay: Anticonvulsant activity in po dosed Wistar albino rat assessed as protection against subcutaneous pentylenetetrazole-induced mortality administered 1 hr prior to pentylenetetrazole challenge measured for 300 secs; assay type: functional, organism-based
[17] = system: Rattus norvegicus; assay: Anticonvulsant activity in Wistar albino rat assessed as protection against subcutaneous pentylenetetrazole-induced mortality at 25 mg/kg, po administered 1 hr prior to pentylenetetrazole challenge measured for 300 secs relative to control; assay type: functional; summary of the method: as §1
[18] = system: Rattus norvegicus; assay: Anticonvulsant activity in Wistar albino rat assessed as time of onset of subcutaneous pentylenetetrazole-induced clonic convulsion at 25 mg/kg, po administered 1 hr prior to pentylenetetrazole challenge measured for 300 secs (reference value: 83 +/- 3.8 secs); assay type: functional
[19] = system: Rattus norvegicus; assay: Anticonvulsant activity in po dosed Wistar albino rat assessed as inhibition of subcutaneous pentylenetetrazole-induced seizure administered 1 hr prior to pentylenetetrazole challenge measured for 300 secs; assay type: functional, organism-based
[20] = system: Rattus norvegicus; assay: Anticonvulsant activity in Wistar albino rat assessed as protection against maximum electric shock-induced hind limb tonic extension administered 1 hr followed by maximum electric shock induction; assay type: functional, organism-based; settings: Hindlimb; summary of the method: as §2

| SMILES | IC50 [1] [µg/mL] | Activity [2] [%] | Time [3] [s] | Activity [4] [%] | further results |
| --- | --- | --- | --- | --- | --- |
| O=C1O[C@H]([C@@H](O)CO)C(O)=C1O [ASCORBIC ACID] | 32 (≈ 182 µM) |  |  |  |  |
| CCOC(=O)C1=C(C)NC(C)=C(C(=O)OC)C1c1ccc2c(c1)OCO2 (stereo not given) | 467 (≈ 1300 µM) | 33.3 | 233 | 28.5 |  |
| COC(=O)C1=C(C)NC(C)=C(C(=O)OC)C1c1ccc2c(c1)OCO2 | 604 (≈ 1750 µM) | 0 | 200 | 27 | Activity [5]: 21% |
| CCOC(=O)C1=C(C)N(c2cccc([N+](=O)[O-])c2)C(C)=C(C(=O)OCC)C1c1ccc2c(c1)OCO2 | 363 (≈ 734 µM) | 33.3 | 250 | 49.2 |  |
| CCOC(=O)C1=C(C)N(c2cccc([N+](=O)[O-])c2)C(C)=C(C(=O)OC)C1c1ccc2c(c1)OCO2 (stereo not given) | 386 (≈ 803 µM) | 0 | 136 | 28.5 |  |
| CCOC(=O)C1=C(C)N(c2ccc([N+](=O)[O-])cc2)C(C)=C(C(=O)OC)C1c1ccc2c(c1)OCO2 (stereo not given) | 854 (≈ 1780 µM) | 33.3 | 225 | 31.7 | Activity [5]: 4% |
| COC(=O)C1=C(C)NC(C)=C(C(=O)OC)C1c1ccccc1[N+](=O)[O-] [NIFEDIPINE] |  |  |  |  | Time [6]: 215 s; Activity [7]: 66.6%; Activity [8]: 33.3% |
| O=C1NC(=O)C(c2ccccc2)(c2ccccc2)N1 [PHENYTOIN] |  |  |  |  | Activity [9]: 69.8% |
| COC(=O)C1=C(C)N(c2ccccc2)C(C)=C(C(=O)OC)C1c1ccc2c(c1)OCO2 | 542 (≈ 1290 µM) | 0 | 200 | 41.2 | Activity [5]: 0% |
| COC(=O)C1=C(C)N(c2cccc([N+](=O)[O-])c2)C(C)=C(C(=O)OC)C1c1ccc2c(c1)OCO2 | 521 (≈ 1120 µM) | 0 | 138 | 11.1 |  |
| CCOC(=O)C1=C(C)N(c2ccccc2[N+](=O)[O-])C(C)=C(C(=O)OC)C1c1ccc2c(c1)OCO2 (stereo not given) | 933 (≈ 1940 µM) | 33.3 | 251 | 44.5 |  |
| CCOC(=O)C1=C(C)N(c2ccccc2[N+](=O)[O-])C(C)=C(C(=O)OCC)C1c1ccc2c(c1)OCO2 | 874 (≈ 1770 µM) | 66.6 | 293 | 60.3 |  |
| CN1C(=O)CN=C(c2ccccc2)c2cc(Cl)ccc21 [DIAZEPAM] |  |  |  |  | Time [10]: 262 s |
| CCOC(=O)C1=C(C)N(c2ccc([N+](=O)[O-])cc2)C(C)=C(C(=O)OCC)C1c1ccc2c(c1)OCO2 | 597 (≈ 1210 µM) | 66.6 | 237 | 46 |  |
| CCOC(=O)C1=C(C)NC(C)=C(C(=O)OCC)C1c1ccc2c(c1)OCO2 | 375 (≈ 1000 µM) | 100 | >300 | 59 | Activity [5]: 8%; Time [11]: >300 s; Activity [12]: Dose-dependent effect; Activity [13]: 41.6%; Activity [14]: 72%; Activity [15]: 0%; Activity [16]: Dose-dependent effect; Activity [17]: 100%; Time [18]: 194 s; inhibition [19]: Dose-dependent effect |
| COC(=O)C1=C(C)N(c2ccc([N+](=O)[O-])cc2)C(C)=C(C(=O)OC)C1c1ccc2c(c1)OCO2 | 1289 (≈ 2760 µM) | 0 | 93 | 7.9 |  |
| COC(=O)C1=C(C)N(c2ccccc2[N+](=O)[O-])C(C)=C(C(=O)OC)C1c1ccc2c(c1)OCO2 | 2354 (≈ 5050 µM) | 0 | 174 | 33.3 |  |
| COC(=O)C1=C(C)NC(C)=C(C(=O)OC(C)C)C1c1cccc2nonc12 (stereo not given) |  |  |  |  | Activity [20]: Active |
| CCOC(=O)C1=C(C)N(c2ccccc2)C(C)=C(C(=O)OCC)C1c1ccc2c(c1)OCO2 | 443 (≈ 986 µM) | 66.6 | 275 | 46 |  |
| CCOC(=O)C1=C(C)N(c2ccccc2)C(C)=C(C(=O)OC)C1c1ccc2c(c1)OCO2 (stereo not given) | 740 (≈ 1700 µM) | 0 | 221 | 41.2 |  |
